In ChEMBL document CHEMBL1909532, “Comparative evaluation of two structurally related flavonoids, isoliquiritigenin and liquiritigenin, for their oral infection therapeutic potential” (J Nat Prod, 2011):
Converted amounts (≈) assume the structure as drawn. The source made the active and inactive calls. The calls are words filed in the database; no cut-off is given here.

Assays:
Fusobacterium nucleatum [1] = assay: Antibacterial activity against Fusobacterium nucleatum ATCC 25586 by microdilution technique in presence of 10% unstimulated whole salive; assay type: functional, organism-based
Method in brief: (§1)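 Broth microdilution growth assay, repeated in medium supplemented with 1% fetal bovine serum or with 10% unstimulated whole saliva.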

Prevotella intermedia [2] = assay: Antibacterial activity against Prevotella intermedia ATCC 25611 assessed as growth inhibition at 5 ug/ml by microdilution technique relative to untreated control; assay type: functional; details: read-out: GI
Method in brief: (§2)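 Broth microdilution against each strain; MIC read as lowest concentration with no growth. Growth also expressed as percent of compound-free control (set to 100%). Triplicate assays, two independent experiments, mean ± SD; Student's t test, p < 0.01.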

[3] = target: T1, Collagenase (Porphyromonas gingivalis) (UniProt P33437); assay: Inhibition of Porphyromonas gingivalis ATCC 33277 collagenase assessed at 100 ug/ml after 4 hrs by fluorimetric analysis relative to control
T1 sequence (whole entry): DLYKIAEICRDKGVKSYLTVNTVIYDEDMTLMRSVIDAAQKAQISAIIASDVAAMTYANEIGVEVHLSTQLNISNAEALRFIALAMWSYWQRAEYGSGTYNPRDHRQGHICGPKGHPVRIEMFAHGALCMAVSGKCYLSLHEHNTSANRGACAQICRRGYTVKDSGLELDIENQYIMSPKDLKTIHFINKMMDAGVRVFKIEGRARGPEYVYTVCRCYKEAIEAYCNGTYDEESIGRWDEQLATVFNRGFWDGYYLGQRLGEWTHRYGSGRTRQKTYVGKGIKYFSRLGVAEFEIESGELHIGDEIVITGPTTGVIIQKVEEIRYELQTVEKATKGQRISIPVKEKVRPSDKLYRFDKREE
Method in brief: (§3)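 Two-day P. gingivalis ATCC 33277 culture supernatant incubated with fluorescein-conjugated DQ type I collagen (stock 100 μg/mL) in TCNB buffer, compound final 0, 5, 25 or 100 μg/mL. Incubated 4 h in the dark at room temperature, then fluorescence read. Triplicates, mean ± SD.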

U-937 [4] = assay: Antiinflammatory activity in human U937 cells assessed as inhibition of LPS-induced IL1-beta secretion at 0.2 ug/ml after 24 hrs by ELISA relative to control; assay type: functional, cell-based
Method in brief: (§4)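 U937 monocytes differentiated with 10 ng/mL PMA for 48 h, then placed in RPMI-1% FBS. Pretreated 2 h with compound (0, 0.2, 1, 5 μg/mL), then stimulated with A. actinomycetemcomitans ATCC 29522 LPS (1 μg/mL) for 24 h. Cytokines and MMP-9 in supernatants measured by ELISA at 450 nm. Triplicates, two experiments, mean ± SD.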

[5] = target: Transcription factor p65 (Homo sapiens) (UniProt Q04206); assay: Inhibition of LPS-induced NF-kappaB p65 activation in human U937 cells at 5 ug/ml after 1 hr relative to control; assay type: cell-based; details: U-937
Method in brief: (§5)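 PMA-differentiated U937 macrophages pretreated with compound (5 μg/mL) for 1 h, then given LPS (1 μg/mL) for 1 h at 37 °C. Whole-cell extracts adjusted to 1 mg/mL protein. NF-κB p65 and AP-1 activation measured by TransAM kits; controls had no pretreatment.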

Prevotella intermedia [6] = assay: Bactericidal activity against Prevotella intermedia ATCC 25611 at 20 ug/ml by microdilution technique; assay type: functional, organism-based
Method in brief: (§6)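 MBC: aliquots from wells without visible growth spread on agar plates and incubated five days under appropriate conditions; MBC is the lowest concentration giving no colonies.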

Fusobacterium nucleatum [7] = assay: Antibacterial activity against Fusobacterium nucleatum ATCC 25586 at 40 ug/ml assessed as growth inhibition by microdilution technique relative to untreated control; assay type: functional; details: read-out: GI; method in brief: as §2
U-937 [8] = assay: Antiinflammatory activity in human U937 cells assessed as inhibition of LPS-induced TNFalpha secretion after 24 hrs by ELISA; assay type: functional, cell-based; method in brief: as §4
U-937 [9] = assay: Antiinflammatory activity in human U937 cells assessed as inhibition of LPS-induced IL1-beta secretion at 5 ug/ml after 24 hrs by ELISA relative to control; assay type: functional; method in brief: as §4
U-937 [10] = assay: Antiinflammatory activity in human U937 cells assessed as inhibition of LPS-induced of IL6 secretion at 5 ug/ml after 24 hrs by ELISA relative to control; assay type: functional; method in brief: as §4
U-937 [11] = assay: Antiinflammatory activity in human U937 cells assessed as inhibition of LPS-induced IL6 secretion at 0.2 ug/ml after 24 hrs by ELISA relative to control; assay type: functional, cell-based; method in brief: as §4
U-937 [12] = assay: Antiinflammatory activity in human U937 cells assessed as inhibition of LPS-induced IL8 secretion after 24 hrs by ELISA; assay type: functional, cell-based; method in brief: as §4
U-937 [13] = assay: Cytotoxicity against human U937 cells assessed as loss of cell viability by MTT assay; assay type: cell-based
Method in brief: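 PMA-differentiated U937 macrophages exposed to LPS or compound (up to 5 μg/mL) under the 24 h stimulation protocol; viability checked by MTT assay.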

[14] = target: T1, Collagenase (Porphyromonas gingivalis); assay: Inhibition of Porphyromonas gingivalis ATCC 33277 collagenase assessed as remaining activity at 100 ug/ml after 4 hrs by fluorimetric analysis relative to control; method in brief: as §3
[15] = target: Transcription factor Jun (Homo sapiens) (UniProt P05412); assay: Inhibition of LPS-induced AP-1 activation in human U937 cells at 5 ug/ml after 1 hr relative to control; assay type: cell-based; details: U-937; method in brief: as §5
Porphyromonas gingivalis [16] = assay: Bactericidal activity against Porphyromonas gingivalis ATCC 33277 at 40 ug/ml by microdilution technique; assay type: functional, organism-based; method in brief: as §6
Fusobacterium nucleatum [17] = assay: Antibacterial activity against Fusobacterium nucleatum ATCC 25586 by microdilution technique; assay type: functional, organism-based; method in brief: as §2
[18] = target: Matrix metalloproteinase-9 (Homo sapiens) (UniProt P14780); assay: Inhibition of human MMP9 assessed as remaining activity at 100 ug/ml after 4 hrs by fluorimetric analysis relative to control
Method in brief: (§7)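 Active human recombinant MMP-9 (final 100 ng/mL) in TCNB buffer (50 mM Tris-HCl, 10 mM CaCl2, 150 mM NaCl, 0.05% Brij35, pH 7.5) with fluorescein-conjugated DQ gelatin (stock 1 mg/mL); compound final 0, 5, 25 or 100 μg/mL. Incubated 4 h at 37 °C in the dark; fluorescence at ex 490/em 520 nm.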

Porphyromonas gingivalis [19] = assay: Antibacterial activity against Porphyromonas gingivalis ATCC 33277 by microdilution technique in presence of 10% unstimulated whole salive; assay type: functional, organism-based; method in brief: as §1
Porphyromonas gingivalis [20] = assay: Antibacterial activity against Porphyromonas gingivalis ATCC 33277 by microdilution technique; assay type: functional; method in brief: as §2
[21] = target: T1, Collagenase (Porphyromonas gingivalis); assay: Inhibition of Porphyromonas gingivalis ATCC 33277 collagenase assessed as remaining activity at 5 ug/ml after 4 hrs by fluorimetric analysis relative to control; method in brief: as §3
[22] = target: T1, Collagenase (Porphyromonas gingivalis); assay: Inhibition of Porphyromonas gingivalis ATCC 33277 collagenase assessed as remaining activity at 25 ug/ml after 4 hrs by fluorimetric analysis relative to control; method in brief: as §3
U-937 [23] = assay: Antiinflammatory activity in human U937 cells assessed as inhibition of LPS-induced IL8 secretion at 5 ug/ml after 24 hrs by ELISA relative to control; assay type: functional; details: U-937, 24 h; method in brief: as §4
[24] = target: Matrix metalloproteinase-9 (Homo sapiens) (UniProt P14780); assay: Inhibition of human MMP9 assessed as remaining activity at 25 ug/ml after 4 hrs by fluorimetric analysis relative to control; method in brief: as §7
[25] = target: Matrix metalloproteinase-9 (Homo sapiens) (UniProt P14780); assay: Inhibition of human MMP9 assessed as remaining activity at 5 ug/ml after 4 hrs by fluorimetric analysis relative to control; method in brief: as §7
U-937 [26] = assay: Antiinflammatory activity in human U937 cells assessed as inhibition of LPS-induced IL1-beta secretion after 24 hrs by ELISA; assay type: functional, cell-based; method in brief: as §4
U-937 [27] = assay: Antiinflammatory activity in human U937 cells assessed as inhibition of LPS-induced MMP9 secretion at 5 ug/ml after 24 hrs by ELISA relative to control; assay type: functional; details: U-937, 24 h; method in brief: as §4
U-937 [28] = assay: Antiinflammatory activity in human U937 cells assessed as inhibition of LPS-induced CCL5 secretion after 24 hrs by ELISA; assay type: functional, cell-based; method in brief: as §4
U-937 [29] = assay: Antiinflammatory activity in human U937 cells assessed as inhibition of LPS-induced CCL5 secretion at 5 ug/ml after 24 hrs by ELISA relative to control; assay type: functional; method in brief: as §4
U-937 [30] = assay: Antiinflammatory activity in human U937 cells assessed as inhibition of LPS-induced IL6 secretion after 24 hrs by ELISA; assay type: functional, cell-based; method in brief: as §4
Prevotella intermedia [31] = assay: Antibacterial activity against Prevotella intermedia ATCC 25611 by microdilution technique; assay type: functional; method in brief: as §2
U-937 [32] = assay: Antiinflammatory activity in human U937 cells assessed as inhibition of LPS-induced TNFalpha secretion at 5 ug/ml after 24 hrs by ELISA relative to control; assay type: functional; details: U-937, 24 h; method in brief: as §4
Prevotella intermedia [33] = assay: Antibacterial activity against Prevotella intermedia ATCC 25611 by microdilution technique in presence of 10% unstimulated whole salive; assay type: functional, organism-based; method in brief: as §1
Porphyromonas gingivalis [34] = assay: Antibacterial activity against Porphyromonas gingivalis ATCC 33277 by microdilution technique in presence of 1% fetal bovine serum; assay type: functional, organism-based; method in brief: as §1
Fusobacterium nucleatum [35] = assay: Antibacterial activity against Fusobacterium nucleatum ATCC 25586 by microdilution technique in presence of 1% fetal bovine serum; assay type: functional, organism-based; method in brief: as §1
Prevotella intermedia [36] = assay: Antibacterial activity against Prevotella intermedia ATCC 25611 by microdilution technique in presence of 1% fetal bovine serum; assay type: functional, organism-based; method in brief: as §1
Prevotella intermedia [37] = assay: Antibacterial activity against Prevotella intermedia ATCC 25611 at 40 ug/ml assessed as growth inhibition by microdilution technique relative to untreated control; assay type: functional; details: read-out: GI; method in brief: as §2

Sequence of Matrix metalloproteinase-9 (Homo sapiens) (P14780 whole entry): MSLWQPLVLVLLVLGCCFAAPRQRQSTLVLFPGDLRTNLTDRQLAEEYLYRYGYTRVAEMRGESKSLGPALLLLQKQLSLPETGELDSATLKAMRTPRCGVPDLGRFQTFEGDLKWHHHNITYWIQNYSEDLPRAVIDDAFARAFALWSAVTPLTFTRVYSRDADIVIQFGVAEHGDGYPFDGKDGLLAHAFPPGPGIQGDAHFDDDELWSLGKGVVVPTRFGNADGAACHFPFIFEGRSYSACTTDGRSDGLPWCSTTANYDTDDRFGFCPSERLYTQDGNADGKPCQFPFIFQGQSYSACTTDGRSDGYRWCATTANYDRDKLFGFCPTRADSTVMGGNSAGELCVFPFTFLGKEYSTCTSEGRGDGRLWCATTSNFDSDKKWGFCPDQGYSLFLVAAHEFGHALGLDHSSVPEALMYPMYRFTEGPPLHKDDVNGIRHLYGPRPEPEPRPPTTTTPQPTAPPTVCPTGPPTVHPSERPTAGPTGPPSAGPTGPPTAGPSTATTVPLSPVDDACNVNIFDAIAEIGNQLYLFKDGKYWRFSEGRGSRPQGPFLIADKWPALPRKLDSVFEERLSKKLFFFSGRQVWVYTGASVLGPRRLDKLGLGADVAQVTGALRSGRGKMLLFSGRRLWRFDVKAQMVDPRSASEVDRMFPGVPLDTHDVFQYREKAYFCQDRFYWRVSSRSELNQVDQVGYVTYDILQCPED
Sequence of Transcription factor Jun (Homo sapiens) (P05412 whole entry): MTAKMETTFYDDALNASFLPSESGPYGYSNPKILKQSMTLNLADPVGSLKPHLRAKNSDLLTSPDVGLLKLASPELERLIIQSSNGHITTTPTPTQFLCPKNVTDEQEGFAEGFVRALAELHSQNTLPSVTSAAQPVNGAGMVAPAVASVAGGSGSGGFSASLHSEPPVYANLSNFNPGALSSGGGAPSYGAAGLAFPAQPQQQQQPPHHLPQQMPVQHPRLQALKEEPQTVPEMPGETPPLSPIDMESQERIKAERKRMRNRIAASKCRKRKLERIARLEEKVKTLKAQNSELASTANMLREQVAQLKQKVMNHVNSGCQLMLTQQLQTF
Sequence of Transcription factor p65 (Homo sapiens) (Q04206 whole entry): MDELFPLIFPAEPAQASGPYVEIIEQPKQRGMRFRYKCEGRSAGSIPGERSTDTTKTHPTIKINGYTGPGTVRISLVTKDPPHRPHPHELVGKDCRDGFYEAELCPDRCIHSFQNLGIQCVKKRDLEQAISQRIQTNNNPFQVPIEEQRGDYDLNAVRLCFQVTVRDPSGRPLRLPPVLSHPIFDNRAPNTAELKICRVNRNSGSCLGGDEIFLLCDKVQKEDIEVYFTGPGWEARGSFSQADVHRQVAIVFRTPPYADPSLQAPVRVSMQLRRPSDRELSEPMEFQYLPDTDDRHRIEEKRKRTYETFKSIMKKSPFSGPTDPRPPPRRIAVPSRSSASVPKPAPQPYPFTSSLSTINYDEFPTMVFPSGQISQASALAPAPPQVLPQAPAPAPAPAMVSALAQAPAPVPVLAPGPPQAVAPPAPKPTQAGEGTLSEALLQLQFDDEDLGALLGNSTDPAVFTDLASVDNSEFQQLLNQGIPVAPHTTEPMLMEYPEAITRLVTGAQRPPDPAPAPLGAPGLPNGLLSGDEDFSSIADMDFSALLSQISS

In the case of O=C(/C=C/c1ccc(O)cc1)c1ccc(O)cc1O [ISOLIQUIRITIGENIN], the Activity (Fusobacterium nucleatum [1]) is reported as “Active”, the inhibition of growth at 5 µg/mL (Prevotella intermedia [2]) is reported as 58% and the inhibition [3] is reported as 52%. The inhibition (U-937 [4]) was “Active”, the inhibition [5] was “Active” and the inhibition (Prevotella intermedia [6]) was “Active”. For the same molecule, the inhibition of growth at 40 µg/mL (Fusobacterium nucleatum [7]) was 70%, the inhibition (U-937 [8]) was “Dose-dependent effect” and the inhibition (U-937 [9]) was “Active”. The inhibition (U-937 [10]) was “Active”, the inhibition (U-937 [11]) was “Active” and the inhibition (U-937 [12]) was “Dose-dependent effect”. For the same molecule, the Activity (U-937 [13]) was “Non-toxic”, the Activity [14] was 48% and the inhibition [15] was “Active”. The inhibition (Porphyromonas gingivalis [16]) was “inactive”, the Activity (Fusobacterium nucleatum [17]) was “Dose-dependent effect” and the Activity [18] was 67%. For the same molecule, the Activity (Porphyromonas gingivalis [19]) was “Active”, the Activity (Porphyromonas gingivalis [20]) was “Dose-dependent effect” and the MIC (Porphyromonas gingivalis [20]) was 40 µg/mL (≈ 156 µM). For the same molecule, the Activity [21] was 82%, the Activity [22] was 78% and the inhibition at 5 µg/mL (U-937 [23]) was 34%. The Activity [24] was 91%, the Activity [25] was 97% and the inhibition (U-937 [26]) was “Dose-dependent effect”. The inhibition at 5 µg/mL (U-937 [27]) was 89%, the inhibition (U-937 [28]) was “Dose-dependent effect” and the inhibition (U-937 [29]) was “Active”. For the same molecule, the inhibition (U-937 [30]) was “Dose-dependent effect”, the Activity (Prevotella intermedia [31]) was “Dose-dependent effect” and the MIC (Prevotella intermedia [31]) was 10 µg/mL (≈ 39 µM). For the same molecule, the inhibition at 5 µg/mL (U-937 [32]) was 87%, the Activity (Prevotella intermedia [33]) was “Active” and the Activity (Porphyromonas gingivalis [34]) was “Active”. For the same molecule, the Activity (Fusobacterium nucleatum [35]) was “Active” and the Activity (Prevotella intermedia [36]) was “Active”.
For O=C1C[C@@H](c2ccc(O)cc2)Oc2cc(O)ccc21 [LIQUIRTIGENIN], the inhibition [3] was 21%, the inhibition [5] was 39% and the inhibition of growth at 40 µg/mL (Prevotella intermedia [37]) was 85%. For the same molecule, the inhibition at 5 µg/mL (U-937 [9]; U-937, 24 h) was 34%, the inhibition at 5 µg/mL (U-937 [10]; U-937, 24 h) was 23% and the Activity (U-937 [13]) was “Non-toxic”. The Activity [14] was 79%, the inhibition [15] was 20% and the Activity [18] was 87%. The Activity [21] was 83%, the Activity [22] was 82% and the inhibition at 5 µg/mL (U-937 [23]) was 11%. For the same molecule, the Activity [24] was 95%, the Activity [25] was 95% and the inhibition at 5 µg/mL (U-937 [27]) was 24%. The inhibition at 5 µg/mL (U-937 [29]; U-937, 24 h) was 24%, the inhibition at 5 µg/mL (U-937 [32]) was 17% and the Activity (Prevotella intermedia [33]) was “Active”. For the same molecule, the Activity (Prevotella intermedia [36]) was “Active”.
